This note sets out measurements from ChEMBL document CHEMBL4396941, “Design, synthesis and biological evaluation of benzamide derivatives as novel NTCP inhibitors that induce apoptosis in HepG2 cells” (Bioorg Med Chem Lett, 2019).

Experiment [1] deals with T1, Hepatic sodium/bile acid cotransporter (Homo sapiens, UniProt Q14973).
T1 sequence (Q14973 whole entry): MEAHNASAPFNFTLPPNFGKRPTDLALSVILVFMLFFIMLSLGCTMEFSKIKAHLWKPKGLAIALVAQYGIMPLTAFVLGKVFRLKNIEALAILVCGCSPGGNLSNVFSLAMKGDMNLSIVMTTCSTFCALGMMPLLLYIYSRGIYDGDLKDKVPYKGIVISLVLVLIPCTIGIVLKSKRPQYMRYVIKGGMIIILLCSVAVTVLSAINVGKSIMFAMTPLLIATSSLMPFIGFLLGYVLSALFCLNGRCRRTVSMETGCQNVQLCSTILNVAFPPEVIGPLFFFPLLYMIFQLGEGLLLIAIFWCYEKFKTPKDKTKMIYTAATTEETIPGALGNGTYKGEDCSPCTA
The experiment in a line: Inhibition of NTCP in human hepatocytes. The experiment is classed as cell-based.

The subject of experiment [2] is Hepatitis B virus. The experiment in a line: Antiviral activity against hepatitis B virus infected in human HepG2.2.15 cells assessed as HBsAg secretion at 5 uM incubated for 9 days by ELISA (reference value: 8.41+/- 0.54 ng/ml). The format is functional.
Experiment [3] relates to HepG2. The experiment in a line: Induction of apoptosis in human HepG2 cells assessed as increase in caspase-3 cleavage at 2.5 to 10 uM incubated for 24 hrs by Western blot analysis. The format is functional, cell-based. In a few lines: (§1)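 HepG2 cells treated 24 h at several concentrations; NTCP, PARP, Bax, Bcl-2 and caspase-3 detected by western blot.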
Experiment [4] relates to HepG2. The experiment in a line: Inhibition of NTCP protein expression in human HepG2 cells at 2.5 to 10 uM incubated for 24 hrs by western blot analysis. The format is functional, cell-based. In outline:
as §1

Experiment [5] concerns HepG2. The experiment in a line: Induction of apoptosis in human HepG2 cells assessed as late apoptotic cells at 2.5 uM incubated for 24 hrs by annexin -V/propidium iodide staining based flow cytometry (reference value: 4.72%). The experiment is classed as functional.
Experiment [6] deals with HepG2. The experiment in a line: Induction of apoptosis in human HepG2 cells assessed as downregulation of Bcl2 protein expression at 2.5 to 10 uM incubated for 24 hrs by Western blot analysis. The experiment is classed as functional, cell-based. In outline:
as §1

Experiment [7] concerns HepG2. The experiment in a line: Induction of apoptosis in human HepG2 cells assessed as late apoptotic cells at 5 uM incubated for 24 hrs by annexin -V/propidium iodide staining based flow cytometry (reference value: 4.72%). The experiment is classed as functional.
Experiment [8] relates to HepG2. The experiment in a line: Induction of apoptosis in human HepG2 cells assessed as early apoptotic cells at 10 uM incubated for 24 hrs by annexin -V/propidium iodide staining based flow cytometry (reference value: 2.23%). The experiment is classed as functional.
Experiment [9] concerns HepG2. The experiment in a line: Antiproliferative activity against human HepG2 cells assessed as inhibition of cell growth incubated for 48 hrs by MTT assay. The format is functional, cell-based. Conditions: HepG2, 48 h. In a few lines:
(§2)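 HepG2 cells exposed to a range of concentrations for the stated times, then inhibition rate measured by MTT.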

In experiment [10] the test system is HepG2. The experiment in a line: Induction of apoptosis in human HepG2 cells assessed as early apoptotic cells at 5 uM incubated for 24 hrs by annexin -V/propidium iodide staining based flow cytometry (reference value: 2.23%). The format is functional.
Experiment [11] concerns HepG2. The experiment in a line: Antiproliferative activity against human HepG2 cells assessed as inhibition of cell growth incubated for 72 hrs by MTT assay. The experiment is classed as functional, cell-based. As to conditions: HepG2, 72 h. In outline: as §2
The test system of experiment [12] is HepG2. The experiment in a line: Antiproliferative activity against human HepG2 cells assessed as inhibition of cell growth incubated for 24 hrs by MTT assay. The experiment is classed as functional, cell-based. Conditions: HepG2, 24 h. In a few lines: as §2
Experiment [13] has as its system Hepatitis B virus. The experiment in a line: Antiviral activity against hepatitis B virus infected in human HepG2.2.15 cells assessed as reduction in HBeAg secretion at 5 uM incubated for 9 days by ELISA (reference value: 25.13 +/- 1.93 ng/ml). The experiment is classed as functional.
In experiment [14] the test system is Hepatitis B virus. The experiment in a line: Antiviral activity against hepatitis B virus infected in human HepG2.2.15 cells assessed as reduction in HBV DNA level incubated for 9 days by real time-PCR analysis. The format is functional, organism-based.
Experiment [15] relates to HepG2. The experiment in a line: Induction of apoptosis in human HepG2 cells assessed as upregulation of Bax protein expression at 2.5 to 10 uM incubated for 24 hrs by Western blot analysis. The experiment is classed as functional, cell-based. In a few lines:
as §1

Experiment [16] deals with HepG2. The experiment in a line: Induction of apoptosis in human HepG2 cells assessed as early apoptotic cells at 2.5 uM incubated for 24 hrs by annexin -V/propidium iodide staining based flow cytometry (reference value: 2.23%). The experiment is classed as functional.
The test system of experiment [17] is HepG2. The experiment in a line: Induction of cell morphological changes in human HepG2 cells assessed as condensed chromatin at 2.5 to 10 uM incubated for 24 hrs by Hoechst 33258 staining based fluorescence microscopy. The format is functional. In a few lines: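 HepG2 cells treated 24 h at several concentrations, stained with Hoechst 33258, chromatin morphology examined by fluorescence microscopy.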

In experiment [18] the test system is HepG2. The experiment in a line: Induction of apoptosis in human HepG2 cells assessed as increase in PARP cleavage at 2.5 to 10 uM incubated for 24 hrs by Western blot analysis. The experiment is classed as functional, cell-based. In outline: as §1
Experiment [19] has as its system HepG2. The experiment in a line: Induction of apoptosis in human HepG2 cells assessed as late apoptotic cells at 10 uM incubated for 24 hrs by annexin -V/propidium iodide staining based flow cytometry (reference value: 4.72%). The format is functional.

Active and inactive are the calls of the source. The rule behind the calls is not given here.

In turn, `Cc1cc(OCCCS(C)(=O)=O)cc(C)c1-c1cccc(COc2ccc3c(c2)OC[C@H]3CC(=O)O)c1` yielded an IC50 in experiment [1] of 2000 nM.

For `Cc1ccc(C(=O)NCC(=O)N/N=C/c2ccccc2OCc2cc3c(cc2Cl)OCO3)cc1`, the Activity in the experiment on Hepatitis B virus [2] worked out at 1.93 ng/mL; in the experiment on HepG2 [5], 15.33%; in the experiment on HepG2 [7] it was 21.66%; in the experiment on HepG2 [8] it was 5.99%; in the experiment with HepG2 [10], 5.39%; in the experiment on Hepatitis B virus [13] it was 7.43 ng/mL. In addition, the values for the Activity in the experiment with HepG2 [16] and with HepG2 [19] were 4.73% and 30.48%, respectively. Also, the result with HepG2 [3], in the experiment with HepG2 [6], with HepG2 [15], in the experiment on HepG2 [17] and in the experiment with HepG2 [18] was Active. In addition, the inhibition entry in the experiment with HepG2 [4] and in the experiment on Hepatitis B virus [14] was “Active” throughout. For the same compound, the IC50 turned out to be 1200 nM with HepG2 [9], 900 nM in the experiment with HepG2 [11] and 2800 nM in the experiment with HepG2 [12].
